This note sets out measurements from ChEMBL document CHEMBL1151197, “Molecular-targeted antitumor agents: the Saururus cernuus dineolignans manassantin B and 4-O-demethylmanassantin B are potent inhibitors of hypoxia-activated HIF-1” (J Nat Prod, 2004).

Molecules are shown by their SMILES. Active and inactive are the calls of the source. The calls are words filed in the database; no cut-off is given here.

Holding throughout (type): cell-based
The target in assay [1] is T1, Hypoxia inducible factors; HIF-1-alpha, HIF-2-alpha (Homo sapiens, UniProt Q16665+Q99814). The assay can be described thus: Inhibition of 1,10-phenathroline-induced HIF1 activation in human T47D cells after 16 hrs at >=30 nM by pTK-HRE3-luciferase reporter gene assay. The arrangement: scale not given: the % may be the effect or the level left. In short, it runs like this: (§1)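 T47D cells electroporated with pTK-HRE3-luc (140 V, 70 ms, 1 pulse), plated 4.5 × 10^4 cells/well, after 24 h given a dilution series for 30 min at 37 °C, then 10 µM 1,10-phenanthroline for 16 h at 37 °C. Luciferase read from cell lysates; quadruplicate wells. Specificity counter-screen used pGL3-Control-transfected cells.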
Background: Reporter assays use an easily measured gene product as a stand-in for the process of interest.

The target of assay [2] is T1, Hypoxia inducible factors; HIF-1-alpha, HIF-2-alpha. The assay can be described thus: Inhibition of 1,10-phenathroline-induced HIF1 activation in human T47D cells after 16 hrs at >=10 nM by pTK-HRE3-luciferase reporter gene assay. The arrangement: scale not given: the % may be the effect or the level left. In short, it runs like this:
as §1

The target is the same in assay [3]. The assay can be described thus: Inhibition of hypoxia-induced HIF1 activation in human T47D cells at 100 nM after 16 hrs by pTK-HRE3-luciferase reporter gene assay. An outline of the steps:
(§2)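 Reporter: T47D cells electroporated with pTK-HRE3-luc (140 V, 70 ms, 1 pulse), plated 4.5 × 10^4 cells/well, after 24 h pretreated with serial dilutions for 30 min at 37 °C, then hypoxia (1% O2/5% CO2/94% N2) for 16 h at 37 °C. Luciferase read from lysates; triplicate wells, means ± SD. pGL3-Control cells run as counter-screen.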

The target is the same in assay [4]. The assay can be described thus: Inhibition of hypoxia-induced HIF1 activation in human T47D cells after 16 hrs by pTK-HRE3-luciferase reporter gene assay. An outline of the steps: as §2
For assay [5], the system named is T47D. The assay can be described thus: Inhibition of hypoxia-induced VEGF production in human T47D cells after 16 hrs by ELISA. An outline of the steps:
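T47D cells at 3 × 10^4 cells/well, 30 min compound pretreatment, then 16 h hypoxia (1% O2). Secreted VEGF measured in conditioned medium by sandwich ELISA (OD450, 540 nm correction) against a standard curve. Values normalized to viable cell number from Neutral Red uptake (OD540 minus 630 nm, cell-number standard curve). Quadruplicate; mean ± SEM; ANOVA with Fisher's PLSD.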

In assay [6] the test system is T47D. The assay can be described thus: Inhibition of hypoxia-induced nuclear HIF1 beta level in human T47D cells at 10 to 100 nM preincubated for 30 mins before addition of hypoxia measured after 4 hrs by Western blotting. An outline of the steps:
(§3)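 Seeded at 1.7 × 10^5 cells/cm2 overnight, T47D cells got 10 or 100 nM for 30 min, then 4 h of hypoxia or 10 µM 1,10-phenanthroline at 37 °C. Nuclear extracts prepared by NP-40 lysis and 500 mM KCl extraction, separated on 7% SDS-PAGE. Blots probed with anti-HIF-1α (1:500), stripped, reprobed for HIF-1β (1:1500); ABC/ECL detection, Ponceau-S loading check.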
On the technique in general: A western blot detects proteins with antibodies after separation by electrophoresis.

Assay [7] deals with Hypoxia-inducible factor 1-alpha (Homo sapiens) (UniProt Q16665). The assay can be described thus: Inhibition of hypoxia-induced nuclear HIF1 alpha level in human T47D cells at 10 to 100 nM preincubated for 30 mins before addition of hypoxia measured after 4 hrs by Western blotting. In short, it runs like this: as §3
Assay [8] concerns T47D. The assay can be described thus: Inhibition of 1,10-phenathroline-induced nuclear HIF1 beta level in human T47D cells at 10 to 100 nM preincubated for 30 mins before addition of 1,10-phenathroline measured after 4 hrs by Western blotting. An outline of the steps: as §3
Assay [9] addresses T1, Hypoxia inducible factors; HIF-1-alpha, HIF-2-alpha. The assay can be described thus: Inhibition of hypoxia-induced HIF1 activation in human T47D cells at 10 nM after 16 hrs by pTK-HRE3-luciferase reporter gene assay. In short, it runs like this: as §2
For assay [10], the target named is Hypoxia-inducible factor 1-alpha (Homo sapiens) (UniProt Q16665). The assay can be described thus: Inhibition of 1,10-phenathroline-induced nuclear HIF1 alpha level in human T47D cells at 10 to 100 nM preincubated for 30 mins before addition of 1,10-phenathroline measured after 4 hrs by Western blotting. In short, it runs like this: as §3

Sequence of Hypoxia-inducible factor 1-alpha (Homo sapiens) (Q16665 whole entry, looked up): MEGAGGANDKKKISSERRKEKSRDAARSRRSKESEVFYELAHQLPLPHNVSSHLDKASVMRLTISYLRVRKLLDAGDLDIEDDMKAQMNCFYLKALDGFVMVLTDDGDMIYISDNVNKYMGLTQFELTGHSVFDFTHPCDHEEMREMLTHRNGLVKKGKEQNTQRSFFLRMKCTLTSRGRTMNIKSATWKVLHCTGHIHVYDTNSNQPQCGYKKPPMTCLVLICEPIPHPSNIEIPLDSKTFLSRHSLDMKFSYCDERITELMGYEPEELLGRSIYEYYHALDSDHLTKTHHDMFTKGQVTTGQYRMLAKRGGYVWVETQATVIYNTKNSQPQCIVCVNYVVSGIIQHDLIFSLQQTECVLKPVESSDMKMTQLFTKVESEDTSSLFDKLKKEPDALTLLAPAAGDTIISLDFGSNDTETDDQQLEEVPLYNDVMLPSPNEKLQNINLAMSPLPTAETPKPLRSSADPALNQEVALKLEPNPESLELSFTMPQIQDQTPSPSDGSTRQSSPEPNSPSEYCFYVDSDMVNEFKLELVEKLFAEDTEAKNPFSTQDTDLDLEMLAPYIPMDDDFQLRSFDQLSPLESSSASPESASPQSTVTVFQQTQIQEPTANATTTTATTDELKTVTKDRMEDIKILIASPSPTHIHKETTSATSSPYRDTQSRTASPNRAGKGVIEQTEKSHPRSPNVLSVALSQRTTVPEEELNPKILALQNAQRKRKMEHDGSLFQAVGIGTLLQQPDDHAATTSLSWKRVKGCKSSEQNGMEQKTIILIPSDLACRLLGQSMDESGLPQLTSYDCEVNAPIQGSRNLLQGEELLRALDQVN

As usually defined, the IC50 is the concentration at which inhibition is half-maximal. For `COc1cc([C@@H](O)[C@@H](C)Oc2ccc([C@H]3O[C@H](c4ccc(O[C@H](C)[C@H](O)c5ccc6c(c5)OCO6)c(OC)c4)[C@H](C)[C@H]3C)cc2OC)ccc1O` (mixture of isomers) [4-O-DEMETHYLMANASSANTIN B], the Activity in [1] and in assay [2] was under 50% in each case. In addition, the result in [3] and in [5] was Active. This molecule also came in with an IC50 in assay [4] of 30 nM.

Consider `COc1ccc([C@@H](O)[C@@H](C)Oc2ccc([C@H]3O[C@H](c4ccc(O[C@H](C)[C@H](O)c5ccc6c(c5)OCO6)c(OC)c4)[C@H](C)[C@H]3C)cc2OC)cc1OC` (relative stereo) [MANASSANTIN B], for which the Activity in [1] and in assay [2] was under 50% in each case. For the same molecule, the result in assay [6], in assay [8] and in assay [10] was inactive. In addition, the result in assay [7], in assay [9] and in [5] was Active. In addition, the IC50 in assay [4] was 3 nM.
